# Source: article PMC12079591 (ACS Omega, 2025)
# Where two headings read alike, the source gives them in different places.
# Columns and labels:
# [1] = system: PC-3; experiment: Cell proliferation assay; assay type: cell-based, human
# Procedure, shortened: (§1)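 Mycoplasma-negative, STR-authenticated cells were seeded at 4000−6000/well and kept overnight at 37 °C, 5% CO2. Graded test compound concentrations or solvent control were added to triplicate wells. Adherent lines were read by SRB (OD 510 nm) and suspension lines by MTT (OD 570 nm). IC50 was obtained by nonlinear regression. Results are means ± SD (n ≥ 2).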
# [2] = system: MDA-MB-231; experiment: Cell proliferation assay; assay type: cell-based, human
# Procedure, shortened: as §1
# [3] = 1 h postinjection; cited from earlier work
# [4] = system: K562/ADR; experiment: Cell proliferation assay, multidrug-resistant K562/ADR; assay type: cell-based; details: for IC50: Homo sapiens, K562/Adr, read-out: IC50 K562/ADR; for RF (resistance factor): K562/ADR versus K562
# Procedure, shortened: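 K562/ADR cells were derived from parental K562 by stepwise increases in ADR concentration. Proliferation was measured by the SRB (adherent) or MTT (suspension) method: 4000−6000 cells/well seeded overnight at 37 °C, 5% CO2, graded test compound in triplicate wells. IC50 was obtained by nonlinear regression. The resistance factor compares K562/ADR with parental K562. Results are means ± SD (n ≥ 2).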
# [5] = system: K562; experiment: Cell proliferation assay; assay type: cell-based; details: Homo sapiens, K562, read-out: IC50 K562
# Procedure, shortened: as §1
# [6] = read-out: IC50 PC-3, prostate carcinoma, mean ± SD (n ≥ 2)
# [7] = read-out: IC50 MDA-MB-231, breast carcinoma, mean ± SD (n ≥ 2)
# [8] = Homo sapiens, PC-3, read-out: IC50 PC-3
# [9] = Homo sapiens, MDA-MB-231, read-out: IC50 MDA-MB-231
Compound,"IC50 [1, 6] [µM]","IC50 [2, 7] [µM]",IC50 [4] [µM],IC50 [5] [µM],RF (resistance factor) [4],other results
O=C([O-])CN(CCN(CC(=O)[O-])Cc1cc(CCC(=O)NCCCCCC(=O)NCCCC[C@H](NC(=O)N[C@@H](CCC(=O)O)C(=O)O)C(=O)O)ccc1[O-])Cc1cc(CCC(=O)O)ccc1[O-].[68Ga+3].[OH3+] [^68Ga-PSMA11],,,,,,brain uptake [3]: 0.013 ± 0.004 % ID/g
COc1cccc2c1C(=O)c1c(O)c3c(c(O)c1C2=O)C[C@@](O)(C(=O)CO)C[C@@H]3O[C@H]1C[C@H](N)[C@H](O)[C@H](C)O1 [adriamycin],,,2.84 ± 1.06,0.0267 ± 0.00082,106.35,
"COc1ccc(-c2coc3cc(O)ccc3c2=O)cc1 [formononetin, reference compound]",,,,,,"IC50 [1, 8]: > 100 µM; IC50 [2, 9]: > 100 µM"
"O=c1c(-c2ccc(O)cc2)coc2cc(O)cc(O)c12 [genistein, reference compound]",,,,,,"IC50 [1, 8]: 29.5 ± 8.74 µM; IC50 [2, 9]: 36.9 ± 2.81 µM"
CC(=O)O[C@H]1C(=O)[C@@]2(C)[C@H]([C@H](OC(=O)c3ccccc3)[C@]3(O)C[C@H](OC(=O)[C@H](O)[C@@H](NC(=O)c4ccccc4)c4ccccc4)C(C)=C1C3(C)C)[C@]1(OC(C)=O)CO[C@@H]1C[C@@H]2O [paclitaxel],,,> 10,0.00157 ± 0.0015,>6000,RF (resistance factor) ([4]; listed as PTX): over 6000
CCC1=C[C@@H]2CN(C1)Cc1c([nH]c3ccccc13)[C@@](C(=O)OC)(c1cc3c(cc1OC)N(C)[C@H]1[C@@](O)(C(=O)OC)[C@H](OC(C)=O)[C@]4(CC)C=CCN5CC[C@]31[C@@H]54)C2 [vinorelbine],,,0.326 ± 0.0425,0.00157 ± 0.00112,230.86,

# Second part, led by results:
"IC50 [1, 6] [µM]","IC50 [2, 7] [µM]",IC50 [4] [µM],IC50 [5] [µM],Compound,RF (resistance factor) [4],other results
38 ± 2.79,25.4 ± 7.3,,,"3-(1,2-Dicarba-closo-dodecarboranyl)-7-methoxychroman-4-one [Compound 1i]",,
35.5 ± 0.98,35.3 ± 4.78,,,"3-(1,2-Dicarba-closo-dodecarboranyl)-7-methoxychromane [Compound 1k]",,
16.6 ± 1.89,17.9 ± 6.09,,,"3-(1,2-Dicarba-closo-dodecarboranyl)chromane-4,7-diol [Compound 1l]",,
72.4 ± 1.06,65.3 ± 5.39,,,"7-(Benzyloxy)-3-(1,2-dicarba-closo-dodecarboranyl)-4H-chromen-4-one [Compound 1c]",,
